Reference: ChEMBL document CHEMBL4004822, “Thienopyrimidinone Based Sirtuin-2 (SIRT2)-Selective Inhibitors Bind in the Ligand Induced Selectivity Pocket” (J Med Chem, 2017)
Calls of active or inactive are those of the source. The rule behind the calls is not given here.

How the values were obtained:
[1] = target: T1, NAD-dependent protein deacetylase sirtuin-2 (Homo sapiens, UniProt Q8IXJ6); assay: (§1) Inhibition of recombinant human C-terminal His-tagged SIRT2 (50 to 389 end residues) expressed in Escherichia coli using p53 derived (379 to 382 residues) fluorogenic peptide substrate RHKK(Ac)-AMC preincubated for 10 mins followed by substrate addition in presence of NAD+ by fluorescence assay
T1 sequence (Q8IXJ6 whole entry): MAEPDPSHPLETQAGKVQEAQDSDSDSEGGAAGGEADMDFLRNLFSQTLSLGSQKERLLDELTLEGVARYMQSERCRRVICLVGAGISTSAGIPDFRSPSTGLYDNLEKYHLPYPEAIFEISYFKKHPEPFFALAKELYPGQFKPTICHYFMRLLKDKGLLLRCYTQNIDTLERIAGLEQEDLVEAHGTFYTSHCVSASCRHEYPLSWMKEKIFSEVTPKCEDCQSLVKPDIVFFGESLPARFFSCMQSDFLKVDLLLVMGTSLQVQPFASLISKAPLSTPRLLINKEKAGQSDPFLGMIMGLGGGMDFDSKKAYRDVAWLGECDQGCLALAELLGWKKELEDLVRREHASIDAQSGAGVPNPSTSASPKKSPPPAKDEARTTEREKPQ
In short: (§2)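 Two-step fluorogenic assay with p53 379–382 RHKK(Ac)-AMC. Compound (from 10 mM DMSO stock) preincubated ~10 min with human SIRT before substrate addition. Developer then releases fluorophore, read at ex 360/em 460 nm.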

[2] = target: T2, NAD-dependent protein deacetylase sirtuin-2 (Homo sapiens) (UniProt Q8IXJ6); assay: Inhibition of SIRT2 in human MCF7 cells assessed as increase in alpha-tubulin K40 acetylation level at 10 to 50 uM after 24 hrs in presence of TSA by Western blot analysis; format: cell-based
T2 sequence (whole entry): T1 sequence (Q8IXJ6 whole entry)
In short: (§3)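 MCF-7 cells (ATCC, authenticated) kept in DMEM with 10% FCS, penicillin/streptomycin and 2 mM glutamine at 37 °C under 10% CO2. Treated 24 h with compound at 0, 1, 10, 20, 30 or 50 μM plus 50 nM TSA to block non-sirtuin HDACs. NP40 lysates (20 μg protein, BCA-quantified) run on SDS-PAGE and Western blotted for acetyl-K40 α-tubulin, total α-tubulin and β-actin; ECL detection.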

[3] = target: T2, NAD-dependent protein deacetylase sirtuin-2 (Homo sapiens); assay: Inhibition of SIRT2 in human MCF7 cells assessed as increase in alpha-tubulin K40 acetylation level after 24 hrs in presence of TSA by Western blot analysis; format: cell-based; in short: as §3
[4] = target: T2, NAD-dependent protein deacetylase sirtuin-2 (Homo sapiens); assay: as §1, with “coli at 10 uM” for “coli”, “assay relative to control” for “assay”; in short: as §2
[5] = target: T3, NAD-dependent protein deacetylase sirtuin-1 (Homo sapiens, UniProt Q96EB6); assay: Inhibition of recombinant human N-terminal His-tagged SIRT1 (1 to 747 end residues) expressed in Escherichia coli using p53 derived (379 to 382 residues) fluorogenic peptide substrate RHKK(Ac)-AMC preincubated for 10 mins followed by substrate addition in presence of NAD+ by fluorescence assay; in short: as §2
T3 sequence (Q96EB6 whole entry): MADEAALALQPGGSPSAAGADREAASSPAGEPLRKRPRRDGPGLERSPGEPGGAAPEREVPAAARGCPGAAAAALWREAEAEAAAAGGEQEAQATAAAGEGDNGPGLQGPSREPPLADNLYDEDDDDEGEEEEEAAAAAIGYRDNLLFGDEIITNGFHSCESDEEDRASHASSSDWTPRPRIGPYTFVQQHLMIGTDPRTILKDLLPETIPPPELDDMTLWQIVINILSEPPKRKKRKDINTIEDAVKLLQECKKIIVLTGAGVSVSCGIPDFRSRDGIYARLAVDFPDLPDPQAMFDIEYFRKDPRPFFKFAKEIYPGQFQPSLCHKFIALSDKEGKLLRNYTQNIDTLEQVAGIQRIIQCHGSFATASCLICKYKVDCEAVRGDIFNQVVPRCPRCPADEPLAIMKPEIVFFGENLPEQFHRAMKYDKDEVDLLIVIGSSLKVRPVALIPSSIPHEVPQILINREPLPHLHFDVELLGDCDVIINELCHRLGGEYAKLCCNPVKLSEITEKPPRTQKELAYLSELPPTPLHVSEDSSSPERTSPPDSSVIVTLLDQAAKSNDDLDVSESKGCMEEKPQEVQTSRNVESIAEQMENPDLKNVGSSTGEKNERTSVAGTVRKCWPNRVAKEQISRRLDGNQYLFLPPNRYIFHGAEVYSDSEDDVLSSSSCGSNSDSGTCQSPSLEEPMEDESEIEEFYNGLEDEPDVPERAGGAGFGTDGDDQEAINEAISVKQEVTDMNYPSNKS

Homo sapiens [6] = species: Homo sapiens; assay: Selectivity ratio of IC50 for recombinant human N-terminal His-tagged SIRT1 (1 to 747 end residues) expressed in Escherichia coli to IC50 for recombinant human C-terminal His-tagged SIRT2 (50 to 389 end residues) expressed in Escherichia coli
[7] = target: T4, NAD-dependent protein deacetylase sirtuin-3, mitochondrial (Homo sapiens, UniProt Q9NTG7); assay: Inhibition of recombinant human N-terminal GST-tagged SIRT3 (101 to 399 residues) expressed in Escherichia coli using p53 derived (379 to 382 residues) fluorogenic peptide substrate RHKK(Ac)-AMC) preincubated for 10 mins followed by substrate addition in presence of NAD+ by fluorescence assay
T4 sequence (Q9NTG7 whole entry): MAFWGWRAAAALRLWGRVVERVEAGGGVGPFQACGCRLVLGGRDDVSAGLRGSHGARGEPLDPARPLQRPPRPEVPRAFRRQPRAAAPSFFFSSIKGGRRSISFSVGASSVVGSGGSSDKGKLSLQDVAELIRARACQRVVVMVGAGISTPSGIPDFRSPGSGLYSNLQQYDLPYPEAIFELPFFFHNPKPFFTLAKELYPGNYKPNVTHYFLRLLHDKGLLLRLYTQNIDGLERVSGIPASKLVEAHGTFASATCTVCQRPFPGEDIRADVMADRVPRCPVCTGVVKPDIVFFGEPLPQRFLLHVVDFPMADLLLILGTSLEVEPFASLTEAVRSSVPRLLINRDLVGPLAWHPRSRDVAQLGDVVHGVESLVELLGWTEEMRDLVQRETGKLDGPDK

Homo sapiens [8] = species: Homo sapiens; assay: Selectivity ratio of IC50 for recombinant human N-terminal GST-tagged SIRT3 (101 to 399 residues) expressed in Escherichia coli to IC50 for recombinant human C-terminal His-tagged SIRT2 (50 to 389 end residues) expressed in Escherichia coli
[9] = target: T2, NAD-dependent protein deacetylase sirtuin-2 (Homo sapiens); assay: Inhibition of SIRT2 in human MCF7 cells assessed as increase in alpha-tubulin K40 acetylation level at 1 to 50 uM after 24 hrs in presence of TSA by Western blot analysis; format: cell-based; in short: as §3
[10] = target: T1, NAD-dependent protein deacetylase sirtuin-2; assay: Inhibition of recombinant human C-terminal His-tagged SIRT2 (50 to 389 end residues) expressed in Escherichia coli in presence of NAD+ by enzyme coupled SIRT-Glo assay
[11] = target: NAD-dependent protein deacylase sirtuin-5, mitochondrial (Homo sapiens, UniProt Q9NXA8); assay: Inhibition of recombinant human N-terminal His-tagged SIRT5 (37 to 310 end residues) expressed in Escherichia coli using Ac-K(Succ)-AMC as substrate in presence of NAD+ by fluorescence assay
NAD-dependent protein deacylase sirtuin-5, mitochondrial, sequence (Q9NXA8 whole entry): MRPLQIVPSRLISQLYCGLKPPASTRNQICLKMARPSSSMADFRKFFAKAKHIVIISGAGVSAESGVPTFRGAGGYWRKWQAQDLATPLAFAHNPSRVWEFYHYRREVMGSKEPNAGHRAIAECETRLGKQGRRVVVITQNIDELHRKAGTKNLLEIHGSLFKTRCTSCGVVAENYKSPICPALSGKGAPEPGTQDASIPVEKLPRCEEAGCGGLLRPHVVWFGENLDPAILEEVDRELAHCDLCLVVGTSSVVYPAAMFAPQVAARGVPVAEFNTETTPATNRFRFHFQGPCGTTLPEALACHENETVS

[12] = target: T1, NAD-dependent protein deacetylase sirtuin-2; assay: Inhibition of recombinant human C-terminal His-tagged SIRT2 (50 to 389 end residues) expressed in Escherichia coli using tubulin-K40 peptide in presence of NAD+
[13] = target: T2, NAD-dependent protein deacetylase sirtuin-2 (Homo sapiens); assay: Inhibition of SIRT2 in human MCF7 cells assessed as increase in alpha-tubulin K40 acetylation level at 50 uM after 24 hrs in presence of TSA by Western blot analysis; format: cell-based; in short: as §3
[14] = target: T2, NAD-dependent protein deacetylase sirtuin-2 (Homo sapiens); assay: Inhibition of SIRT2 in human MCF7 cells assessed as increase in alpha-tubulin K40 acetylation level at 20 uM after 24 hrs in presence of TSA by Western blot analysis; format: cell-based; in short: as §3
[15] = target: NAD-dependent protein deacylase sirtuin-6 (Homo sapiens, UniProt Q8N6T7); assay: Inhibition of human SIRT6 (13 to 308 residues) using Ac-EALPKK(Myristoyl)TGG-NH2 as substrate after 10 mins in presence of NAD+ by fluorescence assay
NAD-dependent protein deacylase sirtuin-6, sequence (Q8N6T7 whole entry, the tested form may be a part): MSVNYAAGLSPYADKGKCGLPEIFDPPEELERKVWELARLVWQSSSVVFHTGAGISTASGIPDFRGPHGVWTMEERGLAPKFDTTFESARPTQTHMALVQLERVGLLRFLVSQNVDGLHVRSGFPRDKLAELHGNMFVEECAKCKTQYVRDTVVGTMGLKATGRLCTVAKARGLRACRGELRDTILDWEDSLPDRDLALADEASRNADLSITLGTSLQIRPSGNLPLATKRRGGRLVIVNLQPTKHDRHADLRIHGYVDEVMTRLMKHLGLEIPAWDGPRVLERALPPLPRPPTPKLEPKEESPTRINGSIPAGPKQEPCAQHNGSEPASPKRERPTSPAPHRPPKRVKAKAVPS

[16] = target: T3, NAD-dependent protein deacetylase sirtuin-1; assay: Inhibition of human SIRT1 (133 to 747 residues) using (Z-Lys(Acetyl)-AMC) as substrate after 4 hrs in presence of NAD+ by fluorescence assay
[17] = target: T3, NAD-dependent protein deacetylase sirtuin-1; assay: Inhibition of human SIRT1
In short: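 Compounds were pre-incubated with human SIRT about 10 min before substrate addition, then developer added. Read ex 360/em 460 nm; activity relative to DMSO; sigmoidal 10-dose IC50, n = 2; suramin positive control.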

COc1ccc(Cn2cnc3sc4c(c3c2=O)CCC(NCc2c(C)noc2C)C4)c2ccccc12 (stereo not given)
IC50 [1]: 0.58 µM | inhibition [2]: Active | inhibition [3]: Dose-dependent effect | inhibition [4]: 96% | IC50 [5]: 129 µM | Ratio IC50 (Homo sapiens [6]): 222 | IC50 [7]: 18 µM | Ratio IC50 (Homo sapiens [8]): 31

O=c1c2c3c(sc2ncn1Cc1ccccc1)CC(NCC1CCCO1)CC3 (stereo not given)
inhibition [4]: 22% | inhibition [9]: inactive

COc1ccc2ccccc2c1Cn1cnc2sc3c(c2c1=O)CCC(NCc1cccnc1)C3 (stereo not given)
IC50 [10]: 0.17 µM | IC50 [11]: > 100 µM | IC50 [5]: > 100 µM | Ratio IC50 (Homo sapiens [6]): > 100 | Ki [12]: 0.62 µM | inhibition [13]: inactive | IC50 [7]: > 100 µM | inhibition [14]: Active | Ratio IC50 (Homo sapiens [8]): > 100

COc1ccc(CNC2CCc3c(sc4ncn(Cc5c(OC)ccc6ccccc56)c(=O)c34)C2)cc1 (stereo not given)
IC50 [1]: 0.65 µM | inhibition [4]: 96% | IC50 [5]: 119 µM

Cc1cc(C)nc(SCC(=O)Nc2ncc(Cc3cccc4ccccc34)s2)n1
IC50 [15]: > 200 µM | IC50 [16]: > 100 µM

N#Cc1ccc(CNC2CCc3c(sc4ncn(Cc5cccc6cccnc56)c(=O)c34)C2)cc1 (stereo not given)
IC50 [1]: 0.39 µM | inhibition [4]: 97% | IC50 [5]: 42.1 µM | Ratio IC50 (Homo sapiens [6]): 108 | IC50 [7]: > 100 µM | Ratio IC50 (Homo sapiens [8]): > 256

COc1ccc(Cn2cnc3sc4c(c3c2=O)CCC(NC2CCCC2)C4)c2ccccc12 (stereo not given)
IC50 [1]: 0.73 µM | inhibition [4]: 94% | IC50 [5]: 13.8 µM

N#C/C(=C\c1ccc(-c2cc(Cl)ccc2Cl)o1)C(=O)Nc1cccc2ncccc12
inhibition [2]: Active | IC50 [17]: > 50 µM
